ANO1 block – TMEM16A chloride channel inhibitors, primary screen, cell-based, HTS. Anoctamin-1 (Mus musculus), Q8BHY3. HEK293 TMEM16A/YFP iodide influx fluorescence, ionomycin. normalized B-score (activity score, 25-100; higher = stronger inhibition) at 10 µM. actives 1.2% (n = 310,000). AID 588511, 2011;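 active means ratio plate-corrected score three or more library SD toward inhibition, starting fluorescence score within five deviations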;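 further: score derived from kinetic fluorescence span divided by baseline fluorescence per well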
Apaf-1 inh – inhibitors of human Apaf-1 apoptosome, primary screen, biochemical, DEVD-Rh110 fluorescence, uHTS; actives 0.71% (n = 330,000); reconstituted apoptosome caspase-3 activity; inhibition, % at 20 µM; Apoptotic protease-activating factor 1 (Homo sapiens), O14727; active means inhibition of at least 40% at 20 µM
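System: reconstituted apoptosome with Apaf-1, cytochrome c, caspase-9, procaspase-3, dATP; Signal: Rh110 fluorescence intensity; Schedule: 30 min compound preincubation, 50 min activation, room temperature; Reagent: cytochrome c trigger plus (Z-DEVD)2-Rh110 caspase-3 substrate.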
UBC13 inh – UBC13 polyubiquitin chain formation inhibitors, primary screen, biochemical, TR-FRET, uHTS | Ubiquitin-conjugating enzyme E2 N (Homo sapiens), P61088 | inhibition, % at 20 µM | actives 0.47% (n = 330,000) | AID 485273, 2010; in the data active means inhibition above about 45%, passing the limit was not always enough
Target sequence (P61088 whole entry, looked up): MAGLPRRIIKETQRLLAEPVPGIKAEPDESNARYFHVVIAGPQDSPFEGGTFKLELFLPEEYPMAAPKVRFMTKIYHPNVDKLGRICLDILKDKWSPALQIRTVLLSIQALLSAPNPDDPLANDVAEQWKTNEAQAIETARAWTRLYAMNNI
FID counter – compounds displacing fluorescent DNA intercalator, primary screen, artefact control for HCV NS3 helicase inhibitor project, biochemical, FID fluorescence | DNA fluorescent intercalator displacement | inhibition, % at 7.9 µM | actives 0.17% (n = 290,000) | AID 1845, 2009; in the data active means inhibition above about 37%;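 further: higher means more ethidium bromide displaced from hairpin DNA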
TMEM16A act – TMEM16A chloride channel activators or potentiators, primary screen, cell-based, HTS; actives 0.3% (n = 340,000); HEK293 TMEM16A/YFP-H148Q/I152L, iodide quench fluorescence; active compounds read low; Anoctamin-1 (Mus musculus), Q8BHY3; AID 623877, 2012; B-score at 10 µM;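 active means fluorescence-ratio B-score plate-corrected deviation score at least 3 library SD below zero, with starting fluorescence score within 5 deviations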;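 further: channel opened by trigger with iodide after compound preincubation; score built on the fluorescence ratio of max minus min over baseline; more negative score means more quench and so TMEM16A activation or potentiation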
TMEM16A reconf – TMEM16A chloride channel inhibitors, confirmation, cell-based, re-confirmation | shares compounds with ANO1 block | AID 652189, 2013 | actives 39% (n = 2,300) | HEK293 TMEM16A/YFP-H148Q, iodide quench fluorescence; ionomycin added to raise cell calcium | inhibition, % at 10 µM;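 active means mean duplicate percent inhibition, scaled so buffer wells are 0 and the reference blocker 100, over three buffer SD above buffer mean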
HEK293 Ca mobil – calcium mobilization in TMEM16A/YFP HEK293 cells, confirmation, counter-screen for TMEM16A inhibitor project; shares compounds with ANO1 block; Fluo4 calcium mobilization; calcium response (% of ionomycin), % at 10 µM; actives 2% (n = 2,300);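 active means duplicate-averaged calcium signal over 20% of the ionomycin maximum, relative to buffer baseline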;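 further: each well's signal is peak minus trough fluorescence divided by its pre-addition baseline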
YFP-HEK293 quench – iodide YFP quench changes in parental YFP-HEK293, counter-screen for TMEM16A inhibitor project, cell-based; shares compounds with ANO1 block; ionomycin; YFP ratio F(max-min)/F0 at 10 µM; 2,300 tested, under 10 active; AID 652233, 2013;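 active means yellow fluorescent protein signal ratio exceeding the buffer control mean by over 5 SD of those controls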;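 further: ratio is mean of duplicate wells from kinetic YFP trace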
ClC-1 rat inh – ClC-1 chloride channel inhibition, selectivity assay for TMEM16A inhibitor project, cell-based, voltage-dependent ClC-1; shares compounds with ANO1 block; CHO ClC-1-YFP, iodide influx fluorescence quench; iodide control reads 0, buffer control 100; ratio percent, % at 10 µM; 2,300 tested, under 10 active;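 active means duplicate-mean ratio percent above the mean of iodide-only control wells, which defines zero, plus 5 of their SD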;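 further: higher percent means stronger block of ClC-1 iodide influx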
Of the large screens only hits and unclear results are named; the others gave an inactive call (follow-up assays come after a bar, where shown). Most compounds without a hit are left out; they make up all but 2.4% or so of the library.

Nc1ccc(C(=O)NCCCSc2ccccc2)cc1[N+](=O)[O-]	none
O=C(C1CCN(S(=O)(=O)c2cccc3cccnc23)CC1)N1CCCCC1	none
Oc1ccc2nnc3c(Br)cnn3c2c1	none | TMEM16A reconf inactive | HEK293 Ca mobil inactive | YFP-HEK293 quench inactive | ClC-1 rat inh inactive
Cc1ccc(C(=O)N2CCN(S(=O)(=O)c3ccc(C)c([N+](=O)[O-])c3)C2)cc1	none
O=C(CCCCCn1c(=O)[nH]c2ccsc2c1=O)NCc1ccc2c(c1)OCO2	ANO1 block 25 | TMEM16A reconf inactive | HEK293 Ca mobil inactive | YFP-HEK293 quench inactive | ClC-1 rat inh inactive
CC1=C(c2ccc(C)cc2)S(=O)(=O)N(CC(=O)O)C1=O	ANO1 block 25 | TMEM16A reconf inactive | HEK293 Ca mobil inactive | YFP-HEK293 quench inactive | ClC-1 rat inh inactive
CN(C)CCNCCCNc1c2ccccc2nc2cccc([N+](=O)[O-])c12	none (no result: ANO1 block, Apaf-1 inh, UBC13 inh, FID counter)
COc1ccc(C(=O)CSc2[nH]c(=O)cc(C(F)(F)F)c2C#N)cc1	ANO1 block 25 | TMEM16A reconf 22% | HEK293 Ca mobil inactive | YFP-HEK293 quench inactive | ClC-1 rat inh inactive
N#CC1=C(N)Oc2cc(O)c(C=Nc3ccccc3)cc2C1c1ccccc1 (stereo not drawn)	none | TMEM16A reconf inactive | HEK293 Ca mobil inactive | YFP-HEK293 quench inactive | ClC-1 rat inh inactive
COc1cccc(C(=O)Nc2ccc(C(=O)c3ccccc3)cc2)c1	ANO1 block 100 | TMEM16A reconf 26% | HEK293 Ca mobil inactive | YFP-HEK293 quench inactive | ClC-1 rat inh inactive
COc1ccc(N=C2S/C(=C\c3cc(C)n(C)c3C)C(=O)N2C)cc1	none
CCN1CCc2c(sc(N)c2C(N)=O)C1	none | TMEM16A reconf 27.0% | HEK293 Ca mobil inactive | YFP-HEK293 quench inactive | ClC-1 rat inh inactive
CN(CC(=O)Nc1ccc(N2CCOCC2)cc1)CC(=O)Nc1ccccc1C#N	none
O=C(COc1ccc(F)cc1)c1ccc2c(c1)CCCC2	ANO1 block 100 | TMEM16A reconf inactive | HEK293 Ca mobil inactive | YFP-HEK293 quench inactive | ClC-1 rat inh inactive
CC(=O)N1C(=O)C(=C2C=C(C)OC(C)=C2)c2ccccc21	none | TMEM16A reconf 27.5% | HEK293 Ca mobil inactive | YFP-HEK293 quench inactive | ClC-1 rat inh inactive
Fc1ccc(NC(=S)Nc2ccccc2OC(F)F)cc1Cl	ANO1 block 100 | TMEM16A reconf 63% | HEK293 Ca mobil inactive | YFP-HEK293 quench inactive | ClC-1 rat inh inactive
O=C(CN1CCN(S(=O)(=O)c2ccc(C(F)(F)F)cc2)CC1)N1CCNC1=O	none (no result: ANO1 block, FID counter)
CCN(C(=O)CSc1ccc2ccccc2n1)C1CCCCC1	none (no result: ANO1 block, FID counter)
Cc1nn(C)c(Oc2ccccc2)c1CCNC(=O)C(C)(C)C	none
Cc1ccc(NC(=O)CNc2ccc(Cl)c(Cl)c2)cc1S(=O)(=O)N(C)C	ANO1 block 100 | TMEM16A reconf 28.5% | HEK293 Ca mobil inactive | YFP-HEK293 quench inactive | ClC-1 rat inh inactive
